ChEMBL document CHEMBL1133567, “5-Azidoimidacloprid and an acyclic analogue as candidate photoaffinity probes for mammalian and insect nicotinic acetylcholine receptors” (J Med Chem, 2000)

Columns and labels:
[1] = Binding affinity for nAChR with [3H]nicotine in rat brain; type: tissue-based
Method in brief: (§1)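 Competition with 5 nM [3H](-)-nicotine against varied inhibitor concentrations, using 400 µg protein from rat brain membranes or 100 µg protein from recombinant rat α4β2 membranes. Incubation 30 min at 22 °C in Tris-HCl pH 7.4 buffer with NaCl, KCl, CaCl2, MgSO4, EDTA. Stopped by filtration through polyethylenimine-soaked GF/B filters. Nonspecific binding with 5 µM (-)-nicotine.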

[2] = target: Nicotinic acetylcholine receptor; test: Binding affinity for nAChR with [3H]imidacloprid in Drosophila; type: protein-complex assay, Drosophila melanogaster
[3] = target: Nicotinic acetylcholine receptor; test: Binding affinity for nAChR with [3H]imidacloprid in Myzus persicae; type: protein-complex assay
[4] = target: Neuronal acetylcholine receptor subunit alpha-4 (Rattus norvegicus, UniProt P09483+P12390); test: Binding affinity for nAChR with [3H]-nicotine in rat alpha4 beta2 membranes; type: cell membranes; method in brief: as §1
Sequence of Neuronal acetylcholine receptor subunit alpha-4 (P09483 whole entry, one chain of several): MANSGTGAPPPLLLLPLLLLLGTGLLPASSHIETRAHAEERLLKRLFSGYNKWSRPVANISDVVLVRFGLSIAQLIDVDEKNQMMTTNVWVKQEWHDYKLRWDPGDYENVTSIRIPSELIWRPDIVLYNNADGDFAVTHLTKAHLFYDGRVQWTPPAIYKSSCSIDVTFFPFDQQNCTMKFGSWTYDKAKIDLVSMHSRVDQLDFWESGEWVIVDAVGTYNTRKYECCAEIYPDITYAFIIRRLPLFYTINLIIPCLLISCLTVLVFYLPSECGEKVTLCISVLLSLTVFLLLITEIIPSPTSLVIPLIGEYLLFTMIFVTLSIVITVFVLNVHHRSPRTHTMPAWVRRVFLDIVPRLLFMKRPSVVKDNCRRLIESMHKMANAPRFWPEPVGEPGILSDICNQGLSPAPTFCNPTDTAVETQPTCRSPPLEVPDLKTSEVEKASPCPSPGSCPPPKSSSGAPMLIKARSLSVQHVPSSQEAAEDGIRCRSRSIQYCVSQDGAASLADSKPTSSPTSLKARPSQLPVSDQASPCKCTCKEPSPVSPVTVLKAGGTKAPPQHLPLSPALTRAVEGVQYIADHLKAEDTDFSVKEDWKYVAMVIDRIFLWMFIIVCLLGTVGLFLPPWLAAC

Compound | Ki [1] | Ki [2] | Ki [3] | Ki [4]
C/N=C(\NCc1ccc(Cl)nc1)N[N+](=O)[O-] | 3500 nM | 10 nM | 12 nM | 
C/N=C(\NCc1cnc(Cl)c(N=[N+]=[N-])c1)N[N+](=O)[O-] | 44 nM | 13 nM | 4.5 nM | 
[N-]=[N+]=Nc1cc(CN2CCNC2=N[N+](=O)[O-])cnc1Cl [5-AZIDOIMIDACLOPRID] | 44 nM | 15 nM | 1 nM | 4.4 nM
O=[N+]([O-])NC1=NCCN1Cc1ccc(Cl)nc1 [IMIDACLOPRID] | 290 nM | 2.1 nM | 1.9 nM | 50 nM
